Experimental findings from ChEMBL document CHEMBL1126839, “Imidazol-1-yl and pyridin-3-yl derivatives of 4-phenyl-1,4-dihydropyridines combining Ca2+ antagonism and thromboxane A2 synthase inhibition” (J Med Chem, 1993) are described below.

Structures are written as SMILES.

One assay addresses T1, Thromboxane-A synthase (Rattus norvegicus, UniProt P49430).
T1 sequence (P49430 whole entry): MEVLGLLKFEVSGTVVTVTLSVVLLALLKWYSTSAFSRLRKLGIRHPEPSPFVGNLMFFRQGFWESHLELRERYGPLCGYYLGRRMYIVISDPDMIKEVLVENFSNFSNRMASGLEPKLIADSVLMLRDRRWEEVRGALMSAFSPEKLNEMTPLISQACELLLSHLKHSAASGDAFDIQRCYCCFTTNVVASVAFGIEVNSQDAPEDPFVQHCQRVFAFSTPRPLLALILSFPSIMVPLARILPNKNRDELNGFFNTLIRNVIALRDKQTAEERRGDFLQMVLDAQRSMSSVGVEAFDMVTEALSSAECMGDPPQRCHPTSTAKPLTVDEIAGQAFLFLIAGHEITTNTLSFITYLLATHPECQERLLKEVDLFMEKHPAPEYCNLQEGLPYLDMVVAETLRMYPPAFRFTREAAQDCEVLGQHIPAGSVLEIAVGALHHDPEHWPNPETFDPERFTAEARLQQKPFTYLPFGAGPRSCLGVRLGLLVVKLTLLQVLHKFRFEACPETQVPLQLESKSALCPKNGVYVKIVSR
The assay can be described thus: In vitro inhibition of thromboxane B2 production in rat whole blood. Type of assay: functional, tissue-based.

For assay [1], the species on record is Cavia porcellus. Put plainly: Inhibition of K+ induced contractions of the isolated guinea pig ileum. Type of assay: functional.
Assay [2] is filed under the species Cavia porcellus. The assay can be described thus: Tested for [Ca2+] antagonism in guinea pig right ventricle. Type of assay: functional. The note with it: Heart right ventricle. A digest of the protocol: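 Male guinea pig (0.5–0.8 kg) right ventricular strips (10 × 2 mm) in oxygenated Tyrode at 29 °C, 1 g preload. Electrically paced (3 ms, 2 Hz) for 60 min, depolarized with 22 mM KCl, then contractility restored with 10 μM histamine at 0.2 Hz pacing. Isometric contraction recorded; IC50 from computerized regression analysis.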

Assay [3] is filed under the species Cavia porcellus. Put plainly: Tested for [Ca2+] antagonism in guinea pig atria. Type of assay: functional. In a few lines:
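Male guinea pig (0.5–0.8 kg) spontaneously beating atria in oxygenated (95% O2/5% CO2) Locke solution at 37 °C under 1 g preload, rested 60 min. Compounds added cumulatively with 30 min contact per concentration. Isometric contraction recorded; IC25 from computerized regression analysis.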

Another assay is filed under the species Oryctolagus cuniculus. The assay can be described thus: Tested for [Ca2+] antagonism in rabbit renal artery. Type of assay: functional. In a few lines:
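Isolated renal artery under 1 g tension; isometric contractions to 60 mM KCl repeated at 30 min intervals without and with increasing concentrations of test compound or nifedipine as reference. IC50 from the concentration–response.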

The species named for assay [4] is Cavia porcellus. Put plainly: Tested for [Ca2+] antagonism in guinea pig ileum. Type of assay: functional. In a few lines: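 Screening preparation under 1 g tension; isometric contractions to 60 mM KCl elicited at 15-min intervals without and with increasing compound concentrations. IC50 (concentration inhibiting the KCl response by 50%) from least-squares regression.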

For `CCOC(=O)C1=C(C)N=C(C)/C(=C(/O)OCC)C1c1cccc(-c2cccnc2)c1` (centres undefined), the IC50 (usually the point on the concentration scale where inhibition reaches its midpoint) at Thromboxane-A synthase was found to be 280 nM; in the assay listed under Cavia porcellus [1], 100 nM.
As for `CCO/C(O)=C1\C(C)=NC(C)=C(C(=O)OCCN(C)Cc2ccccc2)C1c1cccc(-n2ccnc2)c1` (centres undefined), the results for the IC50 at Thromboxane-A synthase and in the assay listed under Cavia porcellus [1] were 220 nM and 50 nM, respectively.
In the case of `COC(=O)C1=C(C)NC(C)=C(C(=O)OC)C1c1ccccc1[N+](=O)[O-]` [NIFEDIPINE], the IC50 against Thromboxane-A synthase was > 10000 nM; in the assay listed under Cavia porcellus [2], 57.8 nM; in the assay filed under Cavia porcellus [1] it was 4 nM; in the assay filed under Oryctolagus cuniculus, 6.9 nM; in the assay listed under Cavia porcellus [4], 4.7 nM. Besides, it took 31.5 nM to reach the 25% level in the assay filed under Cavia porcellus [3] (IC25).
Consider `CCOC(=O)C1=C(CC)N=C(CC)/C(=C(/O)OCC)C1c1cccc(-n2ccnc2)c1` (centres undefined), for which the IC50 at Thromboxane-A synthase is > 1000 nM; in the assay listed under Cavia porcellus [1], 970 nM.
Regarding `CO/C(O)=C1\C(C)=NC(C)=C(C(C)=O)C1c1cccc(-n2ccnc2)c1` (centres undefined), the figures for the IC50 on Thromboxane-A synthase and in the assay filed under Cavia porcellus [1] were 260 nM and > 10000 nM, respectively.
Consider `CCOC(=O)C1=C(C)N=C(C)/C(=C(/O)OCC)C1c1cccc(-n2ccnc2)c1` (centres undefined), for which the IC50 at Thromboxane-A synthase worked out at 170 nM; in the assay filed under Cavia porcellus [2] it was 2150 nM; in the assay listed under Cavia porcellus [1] it was 60 nM; in the assay listed under Oryctolagus cuniculus, 111 nM; in the assay filed under Cavia porcellus [4] it was 61.5 nM. The IC25 – broadly, the concentration at which the effect reaches the 25% level – in the assay listed under Cavia porcellus [3] was determined as 94.2 nM.
As for `CCO/C(O)=C1\C(C)=NC(C)=C(C(=O)OC)C1c1cccc(-n2ccnc2)c1` (centres undefined), the half-maximal inhibitory concentration (IC50) was 240 nM on Thromboxane-A synthase and 260 nM in the assay filed under Cavia porcellus [1].
`CCOC(=O)C1=C(C)N=C(C)/C(=C(/O)OCC)C1c1cccc(Cn2ccnc2)c1` (centres undefined): the half-maximal inhibitory concentration (IC50) against Thromboxane-A synthase was 730 nM; in the assay filed under Cavia porcellus [1], 1670 nM.
For `CCO/C(O)=C1\C(COC)=NC(C)=C(C(=O)OC)C1c1cccc(-n2ccnc2)c1` (centres undefined), the half-maximal inhibitory concentration (IC50) at Thromboxane-A synthase is 400 nM; in the assay filed under Cavia porcellus [1], 1950 nM.
Regarding `CCOC(=O)c1c(C)nc(C)c(C(=O)OCC)c1-c1cccc(-n2ccnc2)c1`, the values for the half-inhibitory concentration (IC50) against Thromboxane-A synthase and in the assay filed under Cavia porcellus [1] were > 1000 nM and > 10000 nM, respectively.
Take `CCO/C(O)=C1\C(C)=NC(C)=C(C(=O)OCCN(C)Cc2ccccc2)C1c1cccc(-c2cccnc2)c1` (centres undefined): the 50% inhibitory concentration (IC50) against Thromboxane-A synthase was > 1000 nM; in the assay listed under Cavia porcellus [1] it was 60 nM.
Turning to `CCO/C(O)=C1\C(COCCN)=NC(C)=C(C(=O)OC)C1c1cccc(-n2ccnc2)c1` (centres undefined), the results for the half-maximal inhibitory concentration (IC50) against Thromboxane-A synthase and in the assay filed under Cavia porcellus [1] were 300 nM and 2370 nM, respectively.
Regarding `CCOC(=O)C1=C(C)N(C)C(C)=C(C(=O)OCC)C1c1cccc(-n2ccnc2)c1`, the IC50 turned out to be 640 nM on Thromboxane-A synthase and 8840 nM in the assay listed under Cavia porcellus [1].
Turning to `COC(=O)C1=C(C)N=C(C)/C(=C(/O)OC)C1c1cccc(-n2ccnc2)c1` (centres undefined), the 50% inhibitory concentration (IC50) against Thromboxane-A synthase worked out at 270 nM; in the assay listed under Cavia porcellus [1], 850 nM.
Regarding `CCO/C(O)=C1\C(C)=NC(C)=C(C(=O)O)C1c1cccc(-n2ccnc2)c1` (centres undefined), the 50% inhibitory concentration (IC50) on Thromboxane-A synthase was > 1000 nM; in the assay filed under Cavia porcellus [1], 1960 nM.
Take `CC1=NC(C)=C(C(=O)OCC(C)C)C(c2cccc(-c3cccnc3)c2)/C1=C(\O)OCC(C)C` (centres undefined): the IC50 is > 1000 nM against Thromboxane-A synthase and 1500 nM in the assay listed under Cavia porcellus [1].
For the compound `CCOC(=O)C1=C(C)N=C(C)/C(=C(/O)OCC)C1c1ccccc1-n1ccnc1` (centres undefined), the IC50 is > 1000 nM at Thromboxane-A synthase and 460 nM in the assay listed under Cavia porcellus [1].
As to `CCOC(=O)C1=C(C)N=C(C)/C(=C(/O)OCC)C1c1ccc(-n2ccnc2)cc1` (centres undefined), the IC50 against Thromboxane-A synthase was > 1000 nM; in the assay filed under Cavia porcellus [1] it was 23000 nM.
